# Target: Replicase polyprotein 1ab (Severe acute respiratory syndrome coronavirus 2) (UniProt P0DTD1)
# Experiment: Inhibition of SARS-CoV-2 main protease at 50 uM using Dabcy1-KTSAVLQSGFRKM-E-Edans-NH2 as substrate incubated for 10 mins followed by substrate addition by FRET assay relative to control
# Summary of the method: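 Mpro, 0.5 µM final, in pH 7.3 buffer (20 mM Tris-HCl, 100 mM NaCl, 1 mM EDTA, 1 mM DTT) preincubated with compound (50 µM final, from DMSO stock) at 37 °C for 10 min. Reaction started with FRET substrate solution at 20 µM. Read ex 360/em 460 nm. Inhibition is from the initial linear ΔRFU/s versus a DMSO-only control. Triplicate, mean ± SD.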
row,Compound,inhibition [%]
1,Cc1ccc(-n2nc(C)c3c(C)cc(OCc4ccc5nonc5c4)nc32)cc1,5.26
2,O=C(NCc1ccc2c(c1)OCO2)c1ccc2nc3[nH]c4ccccc4c3nc2c1,35.6
3,Cc1cc(C)nc(-n2nc(C)c3c2NC(=O)C[C@@H]3c2ccc3ccccc3c2)n1,7.54
4,Cc1cccc2[nH]c([C@H]3CCCN(C(=O)c4nc5ccccn5c4F)C3)nc12,11.1
5,CC(=O)N1N=C(c2cc(-c3ccccc3)nc3ccccc23)O[C@H]1c1ccccc1,14.3
6,Cn1c2ccccc2c(=O)c2c1nc(Cc1ccccc1)n1c3ccccc3nc21,7.42
7,CC1=NN(c2ccc3ccccc3c2)C(=O)/C1=C1/C(=O)Nc2ccc(Cl)cc21,16.6
8,O=C(c1cc2nccc(-c3ccc4ccccc4c3)n2n1)N1CCN2CCC[C@H]2C1,9.38
9,Cc1ccc2c(c1)NC1(CCN(C(=O)Cc3ccc(F)cc3)CC1)c1cccn1-2,6.29
10,Fc1ccc([C@H]2Oc3ccccc3[C@H]3CC(c4ccc5c(c4)OCO5)=NN32)cc1,6.87
11,Cn1c2ccccc2c2cc([C@@H]3N[C@H](C(=O)O)Cc4c3[nH]c3ccccc43)ccc21,6.54
12,O=C(CN1C(=O)c2ccccc2N2C(=O)c3ccccc3[C@H]12)Nc1cccc(O)c1,5.21
13,Cc1cccc2cc(-c3c4cn[nH]c4nc4c3oc3c(O)c(O)ccc34)c(=O)[nH]c12,76.6
14,Cc1cccc(Nc2nc(C(=O)N3CCc4ccccc43)nc3ccccc23)c1,45.7
15,O=C(c1ccc2ccccc2n1)N1CCc2c(nc(-c3ccccc3)[nH]c2=O)C1,1.16
16,O=C1C[C@H](c2ccc(Cl)cc2)N2N=C(N3C(=O)[C@H]4CCCC[C@H]4C3=O)NC2=N1,8.84
17,O=c1oc2ccccc2c(O)c1[C@H]1c2ncccc2-c2c1c(=O)oc1ccccc21,8.23

# Reference: ChEMBL document CHEMBL4814039, “Identification of non-covalent SARS-CoV-2 main protease inhibitors by a virtual screen of commercially available drug-like compounds” (Bioorg Med Chem Lett, 2021)
